Data set [1] can be described thus: Half life in Sprague-Dawley rat at 4 mg/kg, iv. It counts as ADME, organism-based. Also on record: dose 4 mg/kg, route intravenous. The note with it: in vivo. In short, it runs like this:
(§1)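 Sprague–Dawley rats dosed iv at 4 mpk as the HCl salt in 60% PEG 200/water, 1 ml/kg.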

Data set [2] is described as follows: Volume of distribution at steady state in Sprague-Dawley rat at 4 mg/kg, iv. The data set is classed as ADME, organism-based. Also on record: dose 4 mg/kg, route intravenous. The note with it: in vivo, read-out: Vdss. In short, it runs like this:
as §1

Another data set relates to Rattus norvegicus. Put plainly: AUC in Sprague-Dawley rat at 30 mg/kg, po. The note with it: in vivo.
Data set [3] addresses T1, Renin (Homo sapiens, UniProt P00797).
T1 sequence (P00797 whole entry): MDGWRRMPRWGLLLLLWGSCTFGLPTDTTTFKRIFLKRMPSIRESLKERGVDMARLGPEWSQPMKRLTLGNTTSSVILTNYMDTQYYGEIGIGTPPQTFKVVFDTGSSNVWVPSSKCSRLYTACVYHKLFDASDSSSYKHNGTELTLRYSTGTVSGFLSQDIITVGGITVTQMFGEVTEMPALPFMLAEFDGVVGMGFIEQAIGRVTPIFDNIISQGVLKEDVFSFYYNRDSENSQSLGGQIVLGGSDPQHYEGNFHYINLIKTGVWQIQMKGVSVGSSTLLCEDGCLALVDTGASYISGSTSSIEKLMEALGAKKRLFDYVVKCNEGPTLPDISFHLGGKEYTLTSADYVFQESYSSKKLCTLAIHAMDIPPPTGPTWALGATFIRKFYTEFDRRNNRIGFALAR
Put plainly: Inhibition of human recombinant renin in phosphate buffer. In short, it runs like this: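 Recombinant human renin in PBS with 1 mM EDTA, 0.1% BSA, pH 7.4, premixed at 4 °C with human tetradecapeptide(1–14) substrate (stock 5 μM in 10 mM HCl) and hydroxyquinoline sulfate (stock 30 mM). Compounds diluted in DMSO were added, then incubated 3 h at 37 °C. Angiotensin I accumulation was measured; IC50 from % inhibition curve fit, mean of at least two experiments.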

Data set [4] addresses T1, Renin. Put plainly: Inhibition of human recombinant renin in plasma. The method in brief:
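Pooled frozen human citrate plasma supplemented with recombinant human renin (150 pg/ml final). Inhibitor in DMSO at various concentrations added to a 7:1 mix of plasma and trapping anti-angiotensin I antibody (final antiserum 1:50,000) in Tris/EDTA, pH 7.2.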

Data set [5] is described as follows: Oral bioavailability in Sprague-Dawley rat at 30 mg/kg. It counts as ADME, organism-based. The settings on record: in vivo. The method in brief:
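Sprague–Dawley rats dosed orally at 30 mpk as the HCl salt in 0.5% methocel, 5 ml/kg; iv reference dose 4 mpk in 60% PEG 200/water, 1 ml/kg.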

A short description of data set [6]: Clearance in Sprague-Dawley rat at 4 mg/kg, iv. It counts as ADME, organism-based. Also on record: dose 4 mg/kg, route intravenous. The settings on record: in vivo. In short, it runs like this: as §1
Data set [7] in a line: AUC in Sprague-Dawley rat at 30 mg/kg, po. The settings on record: Sprague-Dawley, plasma.

This is an account of results in ChEMBL document CHEMBL1255516, “Identification of a new biaryl scaffold generating potent renin inhibitors” (Bioorg Med Chem Lett, 2010).

Consider `COCCCc1ccc(Cl)c(CN(C(=O)[C@@H](CN)Cc2ccc(OCCOc3c(Cl)cc(C)cc3Cl)cc2)C2CC2)c1`, for which the half-life in data set [1] is 6 h. The Vd in data set [2] stood at 12 L/kg. Besides, the AUC in the data set on Rattus norvegicus was found to be 8.3 µM·h.
On to `COC(=O)CCc1ccccc1-c1ccc(C(CN)Cc2ccc(OCCOc3c(Cl)cc(C)cc3Cl)cc2)c(C)c1` (stereo not drawn), for which the IC50 was found to be 0.09 nM on Renin [3] and 141 nM at Renin [4].
Consider `Cc1cc(Cl)c(OCCOc2ccc(CC(CN)c3ccc(-c4ccccc4CCC(=O)N(C)C)cc3C)cc2)c(Cl)c1` (stereo not drawn), for which the IC50 on Renin [4] is 1110 nM.
`Cc1cc(Cl)c(OCCOc2ccc(CC(CN)c3ccc(-c4ccccc4CCOC(N)=O)cc3C)cc2)c(Cl)c1` (stereo not drawn): the IC50 stood at 1.02 nM at Renin [3] and 103 nM on Renin [4].
For the compound `CC(=O)NCCc1ccccc1-c1ccc(C(CN)Cc2ccc(OCCOc3c(Cl)cc(C)cc3Cl)cc2)c(C)c1` (stereo not drawn), the 50% inhibitory concentration (IC50) at Renin [3] was found to be 0.04 nM. Further, in data set [5], the bioavailability was determined as 23%. Moreover, in data set [6], the clearance is 34 mL/min/kg. For the same compound, the half-life in data set [1] was 7 h. Moreover, in data set [2], the Vd amounted to 9 L/kg. In data set [7], this compound registered an AUC of 5.5 µM·h.
With `CC(=O)NCCCc1ccccc1-c1ccc(C(CN)Cc2ccc(OCCOc3c(Cl)cc(C)cc3Cl)cc2)c(C)c1` (stereo not drawn), the IC50 worked out at 0.97 nM on Renin [3] and 131 nM on Renin [4].
For the compound `Cc1cc(Cl)c(OCCOc2ccc(CC(CN)c3ccc(-c4ccccc4Cl)cc3Cl)cc2)c(Cl)c1` (stereo not drawn), on Renin [3], the IC50 was 0.52 nM.
On the same count and under the same terms, as for `COCCCc1ccccc1-c1ccc(C(CN)Cc2ccc(OCCOc3c(Cl)cc(C)cc3Cl)cc2)c(C)c1` (stereo not drawn), the figure is 0.44 nM.
Consider `COC(=O)Cc1ccccc1-c1ccc(C(CN)Cc2ccc(OCCOc3c(Cl)cc(C)cc3Cl)cc2)c(C)c1` (stereo not drawn), for which the half-maximal inhibitory concentration (IC50) amounted to 12.9 nM at Renin [3] and 534 nM on Renin [4].
On the same counts, the results for `CC(=O)NCc1ccccc1-c1ccc(C(CN)Cc2ccc(OCCOc3c(Cl)cc(C)cc3Cl)cc2)c(C)c1` (stereo not drawn) are 2.1 nM and 138 nM.
As to `Cc1cc(Cl)c(OCCOc2ccc(CC(CN)c3ccc(-c4cnc5cnccn45)cc3C)cc2)c(Cl)c1` (stereo not drawn), the IC50 stood at 3.9 nM at Renin [3] and 416 nM at Renin [4].
On the same counts, the results for `Cc1cc(Cl)c(OCCOc2ccc(CC(CN)c3ccc(-c4ccnc(N)c4)cc3C)cc2)c(Cl)c1` (stereo not drawn) are 1.7 nM and 228 nM.
On the same counts, the results for `Cc1cc(Cl)c(OCCOc2ccc(CC(CN)c3ccc(-c4cncnc4)cc3C)cc2)c(Cl)c1` (stereo not drawn) are 4.9 nM and 614 nM.
